Calls of active or inactive are those of the source. The rule behind the calls is not given here.
Tests used:
Canis familiaris [1] = assay: Decrease in systemic arterial blood pressure in dog at >5 ng/kg, iv measured for 2 to 20 mins after drug dosage; type: functional, organism-based; conditions: Canis lupus familiaris; Artery
[2] = molecular target: Substance-P receptor (Cavia porcellus) (UniProt P30547); assay: Agonist activity at NK1 receptor in guinea pig ileum assessed as increase in muscle tone; type: tissue-based
Chain of Substance-P receptor (Cavia porcellus) (P30547 whole entry): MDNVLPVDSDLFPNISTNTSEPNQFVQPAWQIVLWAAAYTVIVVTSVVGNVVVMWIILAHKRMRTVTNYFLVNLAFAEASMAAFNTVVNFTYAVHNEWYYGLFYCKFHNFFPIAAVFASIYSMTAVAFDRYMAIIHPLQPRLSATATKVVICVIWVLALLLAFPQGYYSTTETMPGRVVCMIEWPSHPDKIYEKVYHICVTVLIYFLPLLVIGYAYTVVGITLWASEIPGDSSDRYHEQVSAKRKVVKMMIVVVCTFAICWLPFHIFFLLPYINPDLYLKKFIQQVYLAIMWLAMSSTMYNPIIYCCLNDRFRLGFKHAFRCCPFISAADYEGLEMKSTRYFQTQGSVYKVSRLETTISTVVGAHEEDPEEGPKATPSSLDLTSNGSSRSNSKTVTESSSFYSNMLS
Outline: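 Guinea pig ileum segment suspended in a 3-ml bath of oxygenated Tyrode's solution at 38°, with contractile response recorded.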

[3] = molecular target: Substance-P receptor (Rattus norvegicus) (UniProt P14600); assay: Antagonist activity at NK1 receptor in Sprague-Dawley rat pituitary gland assessed as inhibition of LH release by radioimmunoassay in presence of LH-RH
Chain of Substance-P receptor (Rattus norvegicus) (P14600 whole entry): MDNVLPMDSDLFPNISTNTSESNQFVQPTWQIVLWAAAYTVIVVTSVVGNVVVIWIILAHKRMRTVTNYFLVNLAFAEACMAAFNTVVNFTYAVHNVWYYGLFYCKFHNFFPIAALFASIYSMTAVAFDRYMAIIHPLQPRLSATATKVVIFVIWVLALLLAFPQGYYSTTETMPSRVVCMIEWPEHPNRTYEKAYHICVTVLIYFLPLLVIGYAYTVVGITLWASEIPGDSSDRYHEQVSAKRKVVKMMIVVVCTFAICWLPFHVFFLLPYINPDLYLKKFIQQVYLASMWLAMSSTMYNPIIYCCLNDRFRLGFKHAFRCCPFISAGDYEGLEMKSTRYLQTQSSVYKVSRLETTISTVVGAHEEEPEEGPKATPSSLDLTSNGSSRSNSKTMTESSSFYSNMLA
Outline: (§1)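 Anterior pituitaries from 20-day-old female Sprague-Dawley rats, two per 1 ml lactated Ringer's, incubated 6 hr at 37° with shaking. Medium was replaced hourly and assayed by RIA for LH, FSH, GH, PRL and TSH. Peptide was added after two preincubation periods (I3–I6), with LH-RH at I5 and I6. Agonism was read from I3/I4 release and antagonism from I5/I6. Values are in ng of NIH reference standards.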

[4] = molecular target: Substance-P receptor (Rattus norvegicus) (UniProt P14600); assay: Antagonist activity at NK1 receptor in Sprague-Dawley rat pituitary gland assessed as inhibition of FSH release by radioimmunoassay in presence of LH-RH; outline: as §1
Pituitary gland [5] = assay: Effect on growth hormone release in Sprague-Dawley rat pituitary gland at 100 ug/ml by radioimmunoassay; type: functional, tissue-based; outline: as §1
Pituitary gland [6] = assay: Effect on prolactin release in Sprague-Dawley rat pituitary gland at 100 ug/ml by radioimmunoassay; type: functional, tissue-based; outline: as §1
Pituitary gland [7] = assay: Effect on thyrotropin hormone release in Sprague-Dawley rat pituitary gland at 100 ug/ml by radioimmunoassay; type: functional, tissue-based; outline: as §1
[8] = Retardation factor of the compound using EtOAc-Pyr-HOAc-H2O at ratio of 5:5:1:3 as solvent system by thin layer chromatography; type: physicochemical
[9] = Retardation factor of the compound using CHCl3-MeOH-concentrated NH4OH at ratio of 60:45:20 as solvent system by thin layer chromatography; type: physicochemical
[10] = Retardation factor of the compound using EtOH-H2O at ratio of 7:3 as solvent system by thin layer chromatography; type: physicochemical
[11] = Retardation factor of the compound using n-BuOH-HOAc-EtOAc-H2O at ratio of 1:1:1:1 as solvent system by thin layer chromatography; type: physicochemical
[12] = Retardation factor of the compound using n-PrOH-1N HOAc at ratio of 2:1 as solvent system by thin layer chromatography; type: physicochemical
Canis familiaris [13] = assay: Decrease in systemic arterial blood pressure in dog at 10 ng/kg, iv measured for 2 to 20 mins after drug dosage (reference value: 140 mmHg); type: functional, Canis lupus familiaris, Artery
[14] = molecular target: Substance-P receptor (Rattus norvegicus) (UniProt P14600); assay: Agonist activity at NK1 receptor in Sprague-Dawley rat pituitary gland assessed as change in LH release at 1000 ng/ml by radioimmunoassay (reference value: -11 +/- 27 ng/ml)
[15] = molecular target: Substance-P receptor (Rattus norvegicus) (UniProt P14600); assay: Agonist activity at NK1 receptor in Sprague-Dawley rat pituitary gland assessed as change in LH release at 10000 ng/ml by radioimmunoassay (reference value: -11 +/- 27 ng/ml)
[16] = molecular target: Substance-P receptor (Rattus norvegicus) (UniProt P14600); assay: Agonist activity at NK1 receptor in Sprague-Dawley rat pituitary gland assessed as change in LH release at 100000 ng/ml by radioimmunoassay (reference value: -11 +/- 27 ng/ml)
[17] = molecular target: Substance-P receptor (Rattus norvegicus) (UniProt P14600); assay: Agonist activity at NK1 receptor in Sprague-Dawley rat pituitary gland assessed as change in FSH release at 1000 ng/ml by radioimmunoassay (reference value: 613 +/- 203 ng/ml)
[18] = molecular target: Substance-P receptor (Rattus norvegicus) (UniProt P14600); assay: Agonist activity at NK1 receptor in Sprague-Dawley rat pituitary gland assessed as change in FSH release at 10000 ng/ml by radioimmunoassay (reference value: 613 +/- 203 ng/ml)
[19] = molecular target: Substance-P receptor (Rattus norvegicus) (UniProt P14600); assay: Agonist activity at NK1 receptor in Sprague-Dawley rat pituitary gland assessed as change in FSH release at 100000 ng/ml by radioimmunoassay (reference value: 613 +/- 203 ng/ml)

- Activity [2]: Active
- inhibition [3]: inactive
- inhibition [4]: inactive
- Rf [8]: 0.9
- Rf [9]: 0.13
- Rf [10]: 0
- Rf [11]: 0.09
- Rf [12]: 0.05
- Activity [14]: -13 ng/mL
- Activity [15]: 11 ng/mL
- Activity [16]: 68 ng/mL
- Activity [17]: 666 ng/mL
- Activity [18]: 586 ng/mL
- Activity [19]: 1330 ng/mL
SMILES: CSCC[C@H](NC(=O)[C@H](CC(C)C)NC(=O)CNC(=O)[C@H](Cc1ccc(O)cc1)NC(=O)[C@H](Cc1ccccc1)NC(=O)[C@H](CCC(N)=O)NC(=O)[C@H](CCC(N)=O)NC(=O)[C@@H]1CCCN1C(=O)[C@H](CCCCN)NC(=O)[C@@H]1CCCN1C(=O)[C@@H](N)CCCNC(=N)N)C(N)=O
- inhibition (Canis familiaris [1]): Active
- Activity (Pituitary gland [5]): inactive
- Activity (Pituitary gland [6]): inactive
- Activity (Pituitary gland [7]): inactive
- Activity (Canis familiaris [13]): 110 mmHg
